High-throughput results: PubChem, several laboratories
A selection: hits, their analogues and other compounds. The true share with any hit is near 4.1%.
hERG rescue: hERG rescue from dofetilide block, primary screen, cell-based, CHO-hERG, FluxOR thallium flux, dofetilide IC70. hit rate 0.51% among 310,000. dofetilide IC70 present. activation (rescue from dofetilide block), less the hit threshold, % at 10 µM. Voltage-gated inwardly rectifying potassium channel KCNH2 (Homo sapiens), Q12809;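 active means activation above the mean of controls blocked by dofetilide plus 5 SD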;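 further: thallium influx through hERG after potassium depolarization seen as dye fluorescence rise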
Target sequence (Q12809 whole entry, looked up): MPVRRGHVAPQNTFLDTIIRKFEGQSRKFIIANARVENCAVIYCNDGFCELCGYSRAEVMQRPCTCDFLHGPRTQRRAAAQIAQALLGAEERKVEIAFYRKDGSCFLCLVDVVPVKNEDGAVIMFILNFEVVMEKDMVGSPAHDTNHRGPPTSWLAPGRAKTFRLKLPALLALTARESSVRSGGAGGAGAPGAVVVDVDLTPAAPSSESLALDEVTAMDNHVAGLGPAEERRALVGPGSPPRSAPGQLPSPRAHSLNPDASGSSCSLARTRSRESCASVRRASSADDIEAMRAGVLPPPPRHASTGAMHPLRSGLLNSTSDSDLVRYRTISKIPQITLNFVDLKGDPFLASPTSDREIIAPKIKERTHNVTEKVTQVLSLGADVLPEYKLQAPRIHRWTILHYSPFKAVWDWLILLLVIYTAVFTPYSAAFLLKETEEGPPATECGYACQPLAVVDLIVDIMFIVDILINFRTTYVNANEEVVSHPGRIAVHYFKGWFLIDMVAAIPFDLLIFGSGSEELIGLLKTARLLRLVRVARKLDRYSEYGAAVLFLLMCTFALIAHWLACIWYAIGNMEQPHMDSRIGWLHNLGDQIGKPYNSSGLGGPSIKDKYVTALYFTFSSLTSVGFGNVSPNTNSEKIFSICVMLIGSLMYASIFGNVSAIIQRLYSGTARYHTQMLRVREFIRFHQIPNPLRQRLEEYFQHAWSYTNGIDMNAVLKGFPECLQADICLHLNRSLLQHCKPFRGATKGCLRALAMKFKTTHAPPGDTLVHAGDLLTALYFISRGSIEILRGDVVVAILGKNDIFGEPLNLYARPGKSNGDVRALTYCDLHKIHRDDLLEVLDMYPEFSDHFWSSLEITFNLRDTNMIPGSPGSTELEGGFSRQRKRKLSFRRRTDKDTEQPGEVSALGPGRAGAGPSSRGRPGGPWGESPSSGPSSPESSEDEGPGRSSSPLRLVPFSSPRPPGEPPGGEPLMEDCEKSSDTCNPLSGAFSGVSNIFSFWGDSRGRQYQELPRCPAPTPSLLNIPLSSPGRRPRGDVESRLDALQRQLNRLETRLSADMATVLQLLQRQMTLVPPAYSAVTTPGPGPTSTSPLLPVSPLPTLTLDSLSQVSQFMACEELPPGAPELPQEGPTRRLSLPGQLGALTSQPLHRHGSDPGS
KCNK3 block: human KCNK3 channel inhibitors, primary screen, CHO cells, FluxOR thallium flux, B-score; B-score at 10 µM; hit rate 0.84% among 340,000; FluxOR fluorescence; stronger effect = lower value;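 active means B-score under library mean minus 4 SD, starting fluorescence ratio at most library mean plus 5 SD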;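 further: more negative B-score means stronger inhibition of thallium flux through KCNK3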
KCNK9 block: KCNK9 potassium channel inhibitors, primary screen, HEK293 cells, thallium flux | Potassium channel subfamily K member 9 (Homo sapiens), Q9NPC2 | FluxOR thallium flux fluorescence; stronger effect = lower value | hit rate 1.2% among 310,000 | B-score at 10 µM;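 active means ratio B-score over 3 SD below the library mean, with starting fluorescence within 5 SD of its mean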;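 further: negative B-score means less thallium flux so channel inhibition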
KCNQ1 block: inhibitors of human KCNQ1 channel, primary screen, cell-based, thallium flux, high-throughput; Potassium voltage-gated channel subfamily KQT member 1 (Homo sapiens), P51787; CHO-K1 KCNQ1, FluxOR thallium flux fluorescence; stronger effect = higher value; B-score at 10 µM; hit rate 1.3% among 310,000;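 active means compounds whose thallium flux B-score, printed positive for inhibition, exceeds three library SD while starting fluorescence stays within three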;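 further: channel opened by potassium depolarization with thallium stimulus after 20 min compound exposure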
KCC2 mod: KCC2 cotransporter modulators, thallium flux, primary screen, cell-based, HEK293 KCC2, FluoZin-2 fluorescence, MLSMR | Solute carrier family 12 member 5 (Homo sapiens), Q9H2X9 | KCC2 cells, thallium flux FluoZin-2 fluorescence | B-score of Tl+ flux slope (higher = more flux/activation; lower = inhibition) at 10 µM | hit rate 2.2% among 190,000;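 active means thallium flux slope and its plate-corrected score both differing from the plate sample mean at a set confidence after two filtering rounds, in either direction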;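 further: slope of fluorescence scaled to starting intensity during 10 to 20 s after thallium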
KCNQ1 pot: potentiators or activators of KCNQ1 channel, primary screen, cell-based, thallium flux, high-throughput. Potassium voltage-gated channel subfamily KQT member 1 (Homo sapiens), P51787. AID 2648, 2010. B-score at 10 µM. hit rate 0.35% among 310,000. CHO-K1 KCNQ1, thallium flux FluxOR fluorescence; stronger effect = higher value;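 active means fluorescence ratio B-score, a plate-corrected score, at least three library SD, with initial intensity B-score within 5 SD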
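Assay system: stable KCNQ1 CHO-K1 line; medium: assay buffer, equal DMSO in all wells; timing: 90 min dye loading and 20 min compound exposure, both at room temperature; technique: kinetic FluxOR thallium fluorescence, 10-s 1-Hz baseline, 110-s post-stimulus read; read-out basis: B score of baseline-normalized fluorescence ratio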
KCC2 sec1: KCC2 modulators in sodium-free buffer, confirmation, cell-based, HEK293 KCC2, thallium flux, secondary assay; normalised thallium flux (F/F0 slope) at 10 µM; hit rate 15% among 3,700; shares compounds with KCC2 mod; FluoZin2 fluorescence; stronger effect = higher value;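 active means thallium flux slope above the same plate's solvent-only control mean plus 3 SD; inconclusive means the two replicate wells disagree; inactive means no significant difference from solvent-only control wells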
KCC2 bumet counter: thallium flux persisting under bumetanide in KCC2 cells, confirmation, counter-screen for KCC2 modulator project, cell-based, HEK293 KCC2, FluoZin2, secondary assay 3. shares compounds with KCC2 mod. HEK293-KCC2 + bumetanide/ouabain; stronger effect = higher value. normalized thallium flux at 10 µM. hit rate 49% among 3,700. AID 1714, 2009;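 active means thallium entry rate above the same plate's blocked-transporter control wells by more than 3 SD; inconclusive means the two repeat wells disagree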;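 further: raw slope of fluorescence over initial fluorescence between 10 and 20 s after thallium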
KCC2 secondary2: KCC2 modulators without ouabain present, confirmation, cell-based, HEK293 KCC2, thallium flux, FluoZin2, secondary assay 2 | shares compounds with KCC2 mod | thallium flux FluoZin2 fluorescence; actives lie on both sides; F/F0 rise rate, 10–20 s post-thallium | normalized thallium flux at 10 µM | hit rate 23% among 3,700;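 active means thallium flux slope more than 3 SD above or below the plate's solvent-only control mean, mostly below; inconclusive means the two repeat wells disagreed; inactive means no significant shift from solvent-only controls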
HEK counter1: thallium flux modulation in parental HEK cells, confirmation, counter-screen for KCC2 modulator project, cell-based, counterscreen 1. HEK293 parental cells, thallium flux FluoZin2, ouabain; baseline-ratio fluorescence slope, 10–20 s after thallium. thallium flux rate (normalised fluorescence) at 10 µM. shares compounds with KCC2 mod. hit rate 46% among 3,700;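 active means thallium flux rate significantly above the same plate's solvent-only control wells, beyond their mean plus 3 SD; inconclusive means the two replicate wells gave conflicting results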
KCC2 ouabain: KCC2 inhibitors and activators, ouabain retest, confirmation, HEK-KCC2 cells. AID 1717, 2009. HEK293-KCC2, thallium flux FluoZin2 fluorescence; bidirectional: low = inhibitor, high = activator. hit rate 48% among 3,700. shares compounds with KCC2 mod. raw Tl+ flux slope (below DMSO = inhibition, above = activation) at 10 µM;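 active means thallium flux slope beyond 3 SD from same-plate DMSO control mean in most replicates, usually higher, sometimes lower; inconclusive means repeat tests gave conflicting results; inactive means no significant difference from controls in most replicates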;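 further: slope of initial-normalized fluorescence between seconds 10 and 20 after thallium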
HEK counter2: native HEK Tl+ uptake effects, second counter-screen – HEK cells, counterscreen 2, counter-screen for KCC2 modulator project, confirmation; hit rate 33% among 3,700; HEK293 parental, thallium flux FluoZin-2 fluorescence slope; AID 1718, 2009; shares compounds with KCC2 mod; thallium flux slope at 10 µM;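 active means thallium flux slope above the same plate's solvent-control mean plus 3 SD in both duplicate wells; inconclusive means duplicate wells that disagreed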;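 further: run without ouabain in cells lacking the KCC2 cotransporter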
Numbers stand for hits.

What do the screens show for `Cc1cc(=S)nc(-c2ccccn2)[nH]1`?
hERG rescue: inactive; KCNK3 block: inactive; KCNK9 block: inactive; KCNQ1 block: inactive; KCC2 mod: 80.8; KCNQ1 pot: inactive; KCC2 sec1: 0.0372; KCC2 bumet counter: 0.0478; KCC2 secondary2: inactive; HEK counter1: 0.0411; KCC2 ouabain: 0.0435; HEK counter2: 0.0164

How did CC1CCN(C(=O)CSc2ccc(-c3ccccc3)nn2)CC1 do in these assays?
hERG rescue: inactive; KCNK3 block: inactive; KCNK9 block: inactive; KCNQ1 block: inactive; KCC2 mod: -3.2; KCNQ1 pot: inactive; KCC2 sec1: inconclusive; KCC2 bumet counter: inactive; KCC2 secondary2: inactive; HEK counter1: inactive; KCC2 ouabain: 0.016; HEK counter2: inactive

Results for Cc1ccc(CCNC(=O)c2ccc(CS(=O)(=O)Cc3ccccc3F)o2)cc1 ?
hERG rescue: inactive; KCNK3 block: inactive; KCNK9 block: inactive; KCNQ1 block: inactive; KCC2 mod: -6.8; KCNQ1 pot: inactive; KCC2 sec1: inactive; KCC2 bumet counter: inconclusive; KCC2 secondary2: inconclusive; HEK counter1: inactive; KCC2 ouabain: inactive; HEK counter2: inactive

How did CCOC(=O)NC(=S)Nc1ccc(C(C)(C)C)cc1 do in these assays?
hERG rescue: inactive; KCNK3 block: inactive; KCNK9 block: inactive; KCNQ1 block: inactive; KCC2 mod: 139; KCNQ1 pot: inactive; KCC2 sec1: 0.026; KCC2 bumet counter: 0.085; KCC2 secondary2: inactive; HEK counter1: 0.065; KCC2 ouabain: 0.067; HEK counter2: 0.02

How did CCN(CC(=O)Nc1c(F)cccc1F)C(=O)CSc1nc2ccccc2o1 do in these assays?
hERG rescue: inactive; KCNK3 block: inactive; KCNK9 block: inactive; KCNQ1 block: inactive; KCNQ1 pot: inactive

What do the screens show for `NS(=O)(=O)c1cnccc1Nc1ccc(Cl)cc1`?
hERG rescue: inactive; KCNK3 block: inactive; KCNK9 block: inactive; KCNQ1 block: inactive; KCNQ1 pot: inactive

How did O=C(Nc1cccnc1)c1ccc(Br)c(S(=O)(=O)N2CCCC2)c1 do in these assays?
hERG rescue: inactive; KCNK3 block: inactive; KCNK9 block: inactive; KCNQ1 block: inactive; KCNQ1 pot: inactive

What do the screens show for `N#Cc1c(-c2cccc(F)c2)cc(-c2ccccc2)nc1Br`?
hERG rescue: inactive; KCNK3 block: inactive; KCNK9 block: inactive; KCNQ1 block: inactive; KCC2 mod: inactive; KCNQ1 pot: inactive

Results for COCCN(C)Cc1nc(C(c2ccccc2)c2ccccc2)no1 ?
hERG rescue: inactive; KCNK3 block: inactive; KCNK9 block: inactive; KCNQ1 block: inactive; KCNQ1 pot: inactive

What do the screens show for `CC(Sc1nnc2ccccn12)C(=O)Nc1ccc2c(c1)OCCO2` (stereo not drawn)?
hERG rescue: inactive; KCNK3 block: inactive; KCNK9 block: inactive; KCNQ1 block: inactive; KCNQ1 pot: inactive; KCC2 sec1: inactive; KCC2 bumet counter: inactive; KCC2 secondary2: inactive; HEK counter1: inactive; KCC2 ouabain: inactive; HEK counter2: inactive

Results for O=C(CCSc1nnc(-c2ccccc2)o1)N1CCOCC1 ?
hERG rescue: inactive; KCNK3 block: inactive; KCNK9 block: inactive; KCNQ1 block: inactive; KCC2 mod: inactive; KCNQ1 pot: inactive

What do the screens show for `CNC(=S)NNC(=O)Cc1ccc(O)cc1`?
hERG rescue: inactive; KCNK3 block: inactive; KCNK9 block: inactive; KCNQ1 block: inactive; KCC2 mod: inactive; KCNQ1 pot: inactive

Results for Cc1ccc(NC(=O)CSc2ccc(-c3ccco3)nn2)cc1 ?
hERG rescue: inactive; KCNK3 block: inactive; KCNK9 block: inactive; KCNQ1 block: inactive; KCC2 mod: -3.3; KCNQ1 pot: inactive; KCC2 sec1: inactive; KCC2 bumet counter: inactive; KCC2 secondary2: 0.022; HEK counter1: inactive; KCC2 ouabain: inactive; HEK counter2: inactive

What do the screens show for `CCCc1cc(=O)[nH]c(SCC(=O)Nc2nonc2C)n1`?
hERG rescue: inactive; KCNK3 block: inactive; KCNK9 block: inactive; KCNQ1 block: inactive; KCNQ1 pot: inactive

How did COc1cc(OC)cc(C2=NC3(CCC(C)CC3)NC2=S)c1 (stereo not drawn) do in these assays?
hERG rescue: inactive; KCNK3 block: inactive; KCNK9 block: inactive; KCNQ1 block: inactive; KCC2 mod: 18; KCNQ1 pot: inactive; KCC2 sec1: inactive; KCC2 bumet counter: 0.019; KCC2 secondary2: inactive; HEK counter1: 0.025; KCC2 ouabain: inconclusive; HEK counter2: inactive

Results for Cc1ccc(C)c(N2CCN(C(=O)C34CC5CC(C3)CC(n3nnc(C)n3)(C5)C4)CC2)c1 ?
hERG rescue: inactive; KCNK3 block: inactive; KCNK9 block: inactive; KCNQ1 block: inactive; KCC2 mod: inactive; KCNQ1 pot: inactive

What do the screens show for `CCOc1ccc(CN2C(=O)c3ccccc3C2=O)cc1C(=O)N1CCC(C(N)=O)CC1`?
hERG rescue: inactive; KCNK3 block: inactive; KCNK9 block: inactive; KCNQ1 block: inactive; KCNQ1 pot: inactive
